Measurements: ChEMBL document CHEMBL4049394, “Desing and synthesis of potent anti-Trypanosoma cruzi agents new thiazoles derivatives which induce apoptotic parasite death” (Eur J Med Chem, 2017)
One block for each compound: values may come before it.

Experiments:
Trypanosoma cruzi [1] = assay: Induction of apoptosis in bloodstream trypomastigote stage of Trypanosoma cruzi Y infected in monkey LLC-MK2 cells assessed as necrotic cells at 5 uM measured after 24 hrs by Annexin-V-FITC/propidium iodide staining based flow cytometric method (reference value: 0.014%); format: functional
[2] = Selectivity index, ratio of highest non-cytotoxic concentration for mouse J774A.1 cells to CC50 for bloodstream trypomastigote stage of Trypanosoma cruzi Y infected in monkey LLC-MK2 cells; format: toxicity, cell-based; details: read-out: Selectivity Index
Summary of the method: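 Selectivity index is the highest non-cytotoxic concentration in J774A.1 macrophages divided by the 50% value against Y strain trypomastigotes measured after 24 h.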

[3] = Cytotoxicity against mouse J774A.1 cells after 24 to 72 hrs by MTT assay; format: cell-based, J774.A1; details: read-out: MNCC
Summary of the method: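 J774A.1 macrophages in DMEM with 10% heat-inactivated FBS at 37 °C, 5% CO2. Seeded at 1×10^5 cells/well, 24 h preincubation, then compounds at 1–100 µg/mL for 72 h (table footnote: viability at 24 h). MTT 2 h, formazan dissolved in DMSO, absorbance read at 570 nm. Highest non-cytotoxic concentration reported.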

Trypanosoma cruzi [4] = assay: Induction of apoptosis in bloodstream trypomastigote stage of Trypanosoma cruzi Y infected in monkey LLC-MK2 cells assessed as necrotic cells at 2.5 uM measured after 24 hrs by Annexin-V-FITC/propidium iodide staining based flow cytometric method (reference value: 0.014%); format: functional
Trypanosoma cruzi [5] = assay: Antitrypanosomal activity against Trypanosoma cruzi Dm28c epimastigotes measured after 4 to 5 days by neubauer chamber method; format: functional
Summary of the method: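 Dm28c epimastigotes in LIT with 10% FBS, 1% hemin and gentamycin at 27 °C. Seeded at 10^6 cells/well and treated in triplicate for 4 days (table footnote: 5 days). Parasites counted in a Neubauer chamber against untreated wells as 100%. IC50 by nonlinear regression from at least five concentrations. Experiment repeated; only values with SD < 10% of mean kept.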

Trypanosoma cruzi [6] = assay: Induction of apoptosis in bloodstream trypomastigote stage of Trypanosoma cruzi Y infected in monkey LLC-MK2 cells assessed as early apoptotic cells at 5 uM measured after 24 hrs by Annexin-V-FITC/propidium iodide staining based flow cytometric method (reference value: 0.31%); format: functional
Trypanosoma cruzi [7] = assay: Antitrypanosomal activity against bloodstream trypomastigote stage of Trypanosoma cruzi Y infected in monkey LLC-MK2 cells measured after 24 hrs by neubauer chamber method; format: functional; details: LLC-MK2, in Primates
Summary of the method: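 Y strain trypomastigotes taken from LLC-MK2 culture supernatant and held in RPMI-1640 with 10% FBS. Seeded at 4×10^5 cells/well and treated in triplicate for 24 h at 37 °C, 5% CO2. Motile parasites counted in a Neubauer chamber against untreated wells. IC50 by nonlinear regression from at least seven concentrations. Experiment repeated; SD < 10% of mean required.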

Trypanosoma cruzi [8] = assay: Induction of apoptosis in bloodstream trypomastigote stage of Trypanosoma cruzi Y infected in monkey LLC-MK2 cells assessed as early apoptotic cells at 2.5 uM measured after 24 hrs by Annexin-V-FITC/propidium iodide staining based flow cytometric method (reference value: 0.31%); format: functional
Trypanosoma cruzi [9] = assay: Induction of apoptosis in bloodstream trypomastigote stage of Trypanosoma cruzi Y infected in monkey LLC-MK2 cells assessed as late apoptotic cells at 5 uM measured after 24 hrs by Annexin-V-FITC/propidium iodide staining based flow cytometric method (reference value: 0.27%); format: functional
Trypanosoma cruzi [10] = assay: Induction of apoptosis in bloodstream trypomastigote stage of Trypanosoma cruzi Y infected in monkey LLC-MK2 cells assessed as late apoptotic cells at 2.5 uM measured after 24 hrs by Annexin-V-FITC/propidium iodide staining based flow cytometric method (reference value: 0.27%); format: functional
Trypanosoma cruzi [11] = assay: Induction of apoptosis in bloodstream trypomastigote stage of Trypanosoma cruzi Y infected in monkey LLC-MK2 cells assessed as viable cells at 1.2 uM measured after 24 hrs by Annexin-V-FITC/propidium iodide staining based flow cytometric method (reference value: 99.4%); format: functional
Trypanosoma cruzi [12] = assay: Induction of apoptosis in bloodstream trypomastigote stage of Trypanosoma cruzi Y infected in monkey LLC-MK2 cells assessed as necrotic cells at 1.2 uM measured after 24 hrs by Annexin-V-FITC/propidium iodide staining based flow cytometric method (reference value: 0.014%); format: functional
Trypanosoma cruzi [13] = assay: Potency index, ratio of benznidazole CC50 to compound CC50 for Trypanosoma cruzi Dm28c epimastigotes; format: functional
Trypanosoma cruzi [14] = assay: Induction of apoptosis in bloodstream trypomastigote stage of Trypanosoma cruzi Y infected in monkey LLC-MK2 cells assessed as late apoptotic cells at 1.2 uM measured after 24 hrs by Annexin-V-FITC/propidium iodide staining based flow cytometric method (reference value: 0.27%); format: functional
Trypanosoma cruzi [15] = assay: Induction of apoptosis in bloodstream trypomastigote stage of Trypanosoma cruzi Y infected in monkey LLC-MK2 cells assessed as early apoptotic cells at 1.2 uM measured after 24 hrs by Annexin-V-FITC/propidium iodide staining based flow cytometric method (reference value: 0.31%); format: functional
Trypanosoma cruzi [16] = assay: Potency index, ratio of benznidazole CC50 to compound CC50 for bloodstream trypomastigote stage of Trypanosoma cruzi Y infected in monkey LLC-MK2 cells; format: functional
Trypanosoma cruzi [17] = assay: Induction of apoptosis in bloodstream trypomastigote stage of Trypanosoma cruzi Y infected in monkey LLC-MK2 cells assessed as late apoptotic cells at 2.4 uM measured after 24 hrs by Annexin-V-FITC/propidium iodide staining based flow cytometric method (reference value: 0.27%); format: functional
Trypanosoma cruzi [18] = assay: Induction of apoptosis in bloodstream trypomastigote stage of Trypanosoma cruzi Y infected in monkey LLC-MK2 cells assessed as necrotic cells at 2.4 uM measured after 24 hrs by Annexin-V-FITC/propidium iodide staining based flow cytometric method (reference value: 0.014%); format: functional
Trypanosoma cruzi [19] = assay: Induction of apoptosis in bloodstream trypomastigote stage of Trypanosoma cruzi Y infected in monkey LLC-MK2 cells assessed as early apoptotic cells at 2.4 uM measured after 24 hrs by Annexin-V-FITC/propidium iodide staining based flow cytometric method (reference value: 0.31%); format: functional
[20] = target: Cruzipain (Trypanosoma cruzi) (UniProt P25779); assay: Inhibition of Trypanosoma cruzi cruzain at 50 uM using Z-phe-Arg-aminomethylcoumarin as substrate pretreated for 10 mins measured for 5 mins by fluorometric method relative to control
Cruzipain (Trypanosoma cruzi), sequence (P25779 123-467 limits assumed): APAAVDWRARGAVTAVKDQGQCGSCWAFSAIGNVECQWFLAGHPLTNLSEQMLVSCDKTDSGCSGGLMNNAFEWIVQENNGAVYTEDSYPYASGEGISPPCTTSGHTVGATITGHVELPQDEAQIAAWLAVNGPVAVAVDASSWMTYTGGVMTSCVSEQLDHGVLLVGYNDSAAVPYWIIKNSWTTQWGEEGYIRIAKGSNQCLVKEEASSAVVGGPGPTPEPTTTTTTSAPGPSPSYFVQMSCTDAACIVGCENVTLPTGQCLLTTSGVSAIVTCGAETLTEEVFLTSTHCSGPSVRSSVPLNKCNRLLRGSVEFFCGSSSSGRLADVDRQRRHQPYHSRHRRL
Summary of the method: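 Cruzain at 0.5 nM in 0.1 M sodium acetate pH 5.5 with 0.1 mM β-mercaptoethanol and 0.01% Triton X-100. Compound screened at 50 µM after a 10-min preincubation with enzyme, then 2.5 µM Z-FR-AMC added. AMC fluorescence (ex 340/em 440 nm) followed for 5 min. Activity taken from initial rates relative to a DMSO control. Two independent experiments, each in triplicate.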

Trypanosoma cruzi [21] = assay: Induction of apoptosis in bloodstream trypomastigote stage of Trypanosoma cruzi Y infected in monkey LLC-MK2 cells assessed as viable cells at 2.4 uM measured after 24 hrs by Annexin-V-FITC/propidium iodide staining based flow cytometric method (reference value: 99.4%); format: functional

SMILES: C/C(=N\NC(=S)Nc1ccccc1)c1ccccn1
Activity (Trypanosoma cruzi [1]): 3.55%
selectivity ratio [2]: 8.4
MNTC [3]: 21 µM
Activity (Trypanosoma cruzi [4]): 3.6%
CC50 (Trypanosoma cruzi [5]): 15.4 µM
Activity (Trypanosoma cruzi [6]): 36%
CC50 (Trypanosoma cruzi [7]): 2.5 µM
Activity (Trypanosoma cruzi [8]): 36.8%
Activity (Trypanosoma cruzi [9]): 4.8%
Activity (Trypanosoma cruzi [10]): 5.4%

inhibition [20]: 48%
SMILES: COc1ccc(-c2cs/c(=N\N=C(/C)c3ccccn3)n2-c2ccccc2)cc1
selectivity ratio [2]: 397 to 398
MNTC [3]: 477 µM
Activity (Trypanosoma cruzi [11]): 53.8%
Activity (Trypanosoma cruzi [12]): 2.99 - 3.53%
Ratio (Trypanosoma cruzi [13]): 10
Activity (Trypanosoma cruzi [14]): 3.61 - 4.8%
Activity (Trypanosoma cruzi [15]): 38.6 - 39.6%
CC50 (Trypanosoma cruzi [5]): 5 µM
Ratio (Trypanosoma cruzi [16]): 4 - 5
Activity (Trypanosoma cruzi [17]): 3.67 - 4.5%
CC50 (Trypanosoma cruzi [7]): 1.2 µM
Activity (Trypanosoma cruzi [18]): 2.3 - 3.48%
Activity (Trypanosoma cruzi [19]): 36.4 - 38.9%
Activity (Trypanosoma cruzi [21]): 55.2%
